Results taken from ChEMBL document CHEMBL5108074 (J Med Chem, 2022).
In brackets after ≈: the same amount, converted by molar mass.

How the values were obtained:
[1] = Metabolic stability in human liver microsomes assessed as intrinsic clearance per mg of protein measured upto 60 mins in presence of NADPH regenerating system by LC-MS/MS analysis; type: ADME, Microsome; details: for microsomal intrinsic clearance: microsomes, 1 h
[2] = Kinetic solubility of the compound in aqueous assay buffer at pH 7.7
[3] = Kinetic solubility of the compound in 0.1N HCl
Plasma kallikrein [4] = target: T1, Plasma kallikrein (Homo sapiens, UniProt P03952); assay: Inhibition of human plasma kallikrein using H-D-Pro-Phe-Arg-AFC as flurogenic substrate preincubated for 5 mins followed by substrate addition by fluorometer analysis; type: cell-free
[5] = Apparent permeability of the compound across apical side to basolateral side in human Caco-2 cells incubated for 1 hr by LC-MS/MS analysis; details: for Papp: caco-2, 1 h
[6] = Clearance in Beagle dog blood at 1 mg/kg, iv measured upto 24 hrs by LC-MS analysis; type: ADME, organism-based, Canis lupus familiaris; details: whole blood
[7] = Thermodynamic solubility of the compound in FaSSIF at 1 mg/ml at pH 6.5 using crystalline form of sample measured after 4 hrs; type: physicochemical; details: simulated gi fluid, pH 6.5, 4 h
Summary of the method: (§1)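 Compound (nominal 1 or 100 mg/mL as free base) added to biorelevant medium preheated to 37 °C: FaSSGF at pH 1.6 or FaSSIF at pH 6.5. Vortexed, then shaken 4 h at 37 °C (~500 rpm). Centrifuged at 15000g for 10 min at 37 °C. Supernatant diluted and quantified against calibration standards. Crystalline material used where stated.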

[8] = Volume of distribution at steady state in Beagle dog at 1 mg/kg, po and 1 mg/kg, iv measured upto 24 hrs by LC-MS analysis; type: ADME, organism-based, Canis lupus familiaris; details: in vivo
Cytochrome P450 2B6 = Cytochrome P450 2B6 (Homo sapiens, UniProt P20813); assay: Inhibition of CYP2B6 in human liver microsomes assessed as reduction in hydroxybupropion metabolite formation incubated for 30 mins in presence of NADPH by LC-MS/MS analysis; type: ADME, Microsome
[9] = Clearance in Sprague-Dawley rat blood at 1 mg/kg, iv measured upto 24 hrs by LC-MS analysis; type: ADME, organism-based; details: whole blood
Summary of the method: (§2)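 Male Sprague-Dawley rats, two per route, single dose. IV: 1 mg/kg given as 1 mL/kg of a nominal 1 mg/mL formulation in vehicle. PO: 10 mg/kg given as 5 mL/kg of a 2 mg/mL formulation. PK parameters from noncompartmental analysis. Clearance expressed relative to rat liver blood flow of 80 mL/min/kg.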

[10] = Clearance in Beagle dog assessed as liver blood flow at 1 mg/kg, iv measured upto 24 hrs by LC-MS analysis; type: ADME, organism-based, Canis lupus familiaris; details: in vivo
[11] = Thermodynamic solubility of the compound in FaSSGF at 1 mg/ml at pH 1.6 using crystalline form of sample measured after 4 hrs; type: physicochemical; details: pH 1.6, 4 h; summary of the method: as §1
Cytochrome P450 2D6 = Cytochrome P450 2D6 (Homo sapiens, UniProt P10635); assay: Inhibition of CYP2D6 in human liver microsomes assessed as reduction in dextrorphan metabolite formation incubated for 30 mins in presence of NADPH by LC-MS/MS analysis; type: ADME, Microsome
[12] = target: Voltage-gated inwardly rectifying potassium channel KCNH2 (Homo sapiens, UniProt Q12809); assay: Inhibition of hERG expressed in CHO cells by whole cell patch clamp assay; type: toxicity, cell-based
Summary of the method: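 hERG K+ current recorded by automated whole-cell patch clamp in CHO cells stably expressing hERG. Concentrations tested up to a maximum of 33 μM.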

[13] = Clearance in Sprague-Dawley rat assessed as liver blood flow at 1 mg/kg, iv measured upto 24 hrs by LC-MS analysis; type: ADME, organism-based; details: in vivo; summary of the method: as §2
Cytochrome P450 3A4 [14] = target: T2, Cytochrome P450 3A4 (Homo sapiens, UniProt P08684); assay: Inhibition of CYP3A4 in human liver microsomes assessed as reduction in 6beta-hydroxytestosterone metabolite formation using testosterone as substrate incubated for 30 mins in presence of NADPH by LC-MS/MS analysis; type: ADME, Microsome
Plasma kallikrein [15] = target: T1, Plasma kallikrein; assay: Inhibition of DXS induced human whole plasma kallikrein using H-D-Pro-Phe-Arg-AFC as substrate preincubated for 5 mins followed by DXS stimulation by fluorometer analysis; type: cell-free
[16] = Oral bioavailability in Sprague-Dawley rat at 10 mg/kg measured upto 24 hrs by LC-MS analysis; type: ADME, organism-based; details: in vivo; summary of the method: as §2
Cytochrome P450 1A2 = target: T3, Cytochrome P450 1A2 (Homo sapiens, UniProt P05177); assay: Inhibition of CYP1A2 in human liver microsomes assessed as reduction in acetaminophen metabolite formation incubated for 30 mins in presence of NADPH by LC-MS/MS analysis; type: ADME, Microsome
T3 sequence (P05177 whole entry): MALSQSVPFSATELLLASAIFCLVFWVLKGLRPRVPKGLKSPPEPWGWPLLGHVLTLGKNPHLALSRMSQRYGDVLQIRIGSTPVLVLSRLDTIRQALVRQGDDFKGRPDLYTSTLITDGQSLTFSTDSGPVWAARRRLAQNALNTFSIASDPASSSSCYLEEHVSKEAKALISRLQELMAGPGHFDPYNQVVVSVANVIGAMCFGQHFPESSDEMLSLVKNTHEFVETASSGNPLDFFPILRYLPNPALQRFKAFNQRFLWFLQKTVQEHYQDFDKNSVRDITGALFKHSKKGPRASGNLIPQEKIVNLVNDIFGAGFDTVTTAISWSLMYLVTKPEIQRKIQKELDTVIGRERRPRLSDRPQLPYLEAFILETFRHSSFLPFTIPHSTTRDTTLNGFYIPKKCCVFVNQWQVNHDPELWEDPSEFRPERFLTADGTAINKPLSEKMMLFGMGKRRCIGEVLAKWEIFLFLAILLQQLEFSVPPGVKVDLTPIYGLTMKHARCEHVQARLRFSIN

Cytochrome P450 2C8 = Cytochrome P450 2C8 (Homo sapiens, UniProt P10632); assay: Inhibition of CYP2C8 in human liver microsomes assessed as reduction in 6 alpha-hydroxypaclitaxel metabolite formation incubated for 30 mins in presence of NADPH by LC-MS/MS analysis; type: ADME, Microsome
Cytochrome P450 2C19 = Cytochrome P450 2C19 (Homo sapiens, UniProt P33261); assay: Inhibition of CYP2C19 in human liver microsomes assessed as reduction in 4-hydroxymephenytoin metabolite formation incubated for 30 mins in presence of NADPH by LC-MS/MS analysis; type: ADME, Microsome
Cytochrome P450 2C9 = Cytochrome P450 2C9 (Homo sapiens, UniProt P11712); assay: Inhibition of CYP2C9 in human liver microsomes assessed as reduction in 4 hydroxy-diclofenac metabolite formation incubated for 30 mins in presence of NADPH by LC-MS/MS analysis; type: ADME, Microsome
[17] = Oral bioavailability in Beagle dog at 1 mg/kg measured upto 24 hrs by LC-MS analysis; type: ADME, organism-based, Canis lupus familiaris; details: in vivo
Cytochrome P450 3A4 [18] = target: T2, Cytochrome P450 3A4; assay: Inhibition of CYP3A4 in human liver microsomes assessed as reduction in 6beta-hydroxymidazolam metabolite formation using midazolam as substrate incubated for 30 mins in presence of NADPH by LC-MS/MS analysis; type: ADME, Microsome
[19] = Half life in Sprague-Dawley rat at 10 mg/kg, po and 1 mg/kg, iv measured upto 24 hrs by LC-MS analysis; type: ADME, organism-based; details: in vivo; summary of the method: as §2
[20] = Thermodynamic solubility of the compound in FaSSGF at 1 mg/ml at pH 1.6 measured after 4 hrs; type: physicochemical; details: for solubility thermodynamic at 4 h: FaSSGF, pH 1.6, read-out: Therm_solubility; summary of the method: as §1
[21] = Thermodynamic solubility of the compound in FaSSIF at 1 mg/ml at pH 6.5 measured after 4 hrs; type: physicochemical; details: for Therm_solubility: simulated gi fluid, pH 6.5, 4 h; summary of the method: as §1
[22] = Half life in Beagle dog at 1 mg/kg, po and 1 mg/kg, iv measured upto 24 hrs by LC-MS analysis; type: ADME, organism-based, Canis lupus familiaris; details: in vivo

T1 sequence (P03952 20-390 limits assumed): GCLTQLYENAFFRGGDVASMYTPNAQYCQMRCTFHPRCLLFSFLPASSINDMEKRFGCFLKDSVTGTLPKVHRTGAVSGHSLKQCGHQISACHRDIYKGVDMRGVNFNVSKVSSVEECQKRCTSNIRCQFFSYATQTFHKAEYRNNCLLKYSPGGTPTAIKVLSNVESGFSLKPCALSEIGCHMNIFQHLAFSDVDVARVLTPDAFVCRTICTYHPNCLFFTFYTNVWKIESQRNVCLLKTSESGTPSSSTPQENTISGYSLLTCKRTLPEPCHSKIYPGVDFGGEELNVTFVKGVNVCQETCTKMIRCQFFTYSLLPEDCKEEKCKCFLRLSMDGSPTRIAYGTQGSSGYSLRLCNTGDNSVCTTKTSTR
T1 sequence (P03952 391-638 limits assumed): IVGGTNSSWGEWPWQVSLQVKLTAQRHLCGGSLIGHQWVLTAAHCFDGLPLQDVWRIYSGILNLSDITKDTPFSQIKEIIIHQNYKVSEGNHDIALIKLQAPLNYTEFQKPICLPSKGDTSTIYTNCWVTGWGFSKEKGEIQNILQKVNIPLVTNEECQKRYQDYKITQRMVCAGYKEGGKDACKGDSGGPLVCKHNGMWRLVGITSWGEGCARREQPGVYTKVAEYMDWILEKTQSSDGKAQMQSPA
T2 sequence (P08684 whole entry): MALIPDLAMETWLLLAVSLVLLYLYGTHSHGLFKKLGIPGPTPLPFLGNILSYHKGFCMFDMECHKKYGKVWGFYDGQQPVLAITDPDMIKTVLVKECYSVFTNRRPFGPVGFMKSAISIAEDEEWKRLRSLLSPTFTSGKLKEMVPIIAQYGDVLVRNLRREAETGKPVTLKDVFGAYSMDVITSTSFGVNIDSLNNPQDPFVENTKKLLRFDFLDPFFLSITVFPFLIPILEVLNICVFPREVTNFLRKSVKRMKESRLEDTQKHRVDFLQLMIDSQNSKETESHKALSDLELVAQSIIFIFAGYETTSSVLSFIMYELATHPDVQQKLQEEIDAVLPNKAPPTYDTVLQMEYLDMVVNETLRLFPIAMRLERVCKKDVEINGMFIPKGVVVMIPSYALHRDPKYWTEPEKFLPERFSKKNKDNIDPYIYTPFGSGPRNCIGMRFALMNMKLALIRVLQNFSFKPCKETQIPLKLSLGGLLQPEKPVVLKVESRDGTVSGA
Sequence of Cytochrome P450 2D6 (P10635 whole entry): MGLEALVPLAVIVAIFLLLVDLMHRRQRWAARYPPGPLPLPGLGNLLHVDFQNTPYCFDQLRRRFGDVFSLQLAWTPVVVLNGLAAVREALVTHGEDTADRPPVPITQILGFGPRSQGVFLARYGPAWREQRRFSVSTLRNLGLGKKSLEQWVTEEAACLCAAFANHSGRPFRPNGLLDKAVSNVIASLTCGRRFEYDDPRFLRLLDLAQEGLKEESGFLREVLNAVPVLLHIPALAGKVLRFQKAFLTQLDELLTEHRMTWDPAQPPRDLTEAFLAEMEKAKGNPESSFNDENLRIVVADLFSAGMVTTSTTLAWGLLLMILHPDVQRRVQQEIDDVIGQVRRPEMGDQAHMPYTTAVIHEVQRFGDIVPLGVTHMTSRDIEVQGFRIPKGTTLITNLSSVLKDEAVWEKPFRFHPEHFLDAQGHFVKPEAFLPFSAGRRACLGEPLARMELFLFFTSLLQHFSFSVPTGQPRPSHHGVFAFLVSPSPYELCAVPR
Sequence of Voltage-gated inwardly rectifying potassium channel KCNH2 (Q12809 whole entry): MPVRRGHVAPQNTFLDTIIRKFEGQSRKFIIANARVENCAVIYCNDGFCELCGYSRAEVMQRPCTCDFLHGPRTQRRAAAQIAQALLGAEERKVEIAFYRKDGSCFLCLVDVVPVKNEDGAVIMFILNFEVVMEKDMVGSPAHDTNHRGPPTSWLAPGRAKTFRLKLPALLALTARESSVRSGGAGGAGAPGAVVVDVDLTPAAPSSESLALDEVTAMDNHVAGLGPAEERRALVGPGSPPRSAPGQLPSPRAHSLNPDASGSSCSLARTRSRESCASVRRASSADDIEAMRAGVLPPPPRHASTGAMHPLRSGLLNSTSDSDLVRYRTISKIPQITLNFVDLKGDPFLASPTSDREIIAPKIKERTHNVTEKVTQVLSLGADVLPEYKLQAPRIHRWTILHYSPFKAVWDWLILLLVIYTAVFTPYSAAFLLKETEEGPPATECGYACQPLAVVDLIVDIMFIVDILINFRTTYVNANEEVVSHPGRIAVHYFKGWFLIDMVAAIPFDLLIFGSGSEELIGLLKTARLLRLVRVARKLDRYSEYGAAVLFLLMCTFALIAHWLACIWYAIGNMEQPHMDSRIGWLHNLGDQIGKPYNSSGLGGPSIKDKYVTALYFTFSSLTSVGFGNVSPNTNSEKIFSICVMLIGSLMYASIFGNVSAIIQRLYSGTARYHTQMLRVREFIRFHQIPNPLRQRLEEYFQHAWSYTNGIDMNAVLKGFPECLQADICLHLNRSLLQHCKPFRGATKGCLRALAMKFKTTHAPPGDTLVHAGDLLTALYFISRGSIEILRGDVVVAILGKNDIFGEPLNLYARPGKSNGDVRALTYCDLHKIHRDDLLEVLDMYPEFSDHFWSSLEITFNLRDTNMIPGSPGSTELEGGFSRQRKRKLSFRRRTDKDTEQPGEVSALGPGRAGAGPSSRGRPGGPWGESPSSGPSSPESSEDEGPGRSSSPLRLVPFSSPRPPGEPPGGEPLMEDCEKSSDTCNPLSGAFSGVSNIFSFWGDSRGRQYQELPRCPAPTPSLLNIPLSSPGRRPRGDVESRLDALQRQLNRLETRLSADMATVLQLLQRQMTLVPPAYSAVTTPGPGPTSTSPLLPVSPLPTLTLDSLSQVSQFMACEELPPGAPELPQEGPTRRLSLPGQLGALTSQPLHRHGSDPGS
Sequence of Cytochrome P450 2C19 (P33261 whole entry): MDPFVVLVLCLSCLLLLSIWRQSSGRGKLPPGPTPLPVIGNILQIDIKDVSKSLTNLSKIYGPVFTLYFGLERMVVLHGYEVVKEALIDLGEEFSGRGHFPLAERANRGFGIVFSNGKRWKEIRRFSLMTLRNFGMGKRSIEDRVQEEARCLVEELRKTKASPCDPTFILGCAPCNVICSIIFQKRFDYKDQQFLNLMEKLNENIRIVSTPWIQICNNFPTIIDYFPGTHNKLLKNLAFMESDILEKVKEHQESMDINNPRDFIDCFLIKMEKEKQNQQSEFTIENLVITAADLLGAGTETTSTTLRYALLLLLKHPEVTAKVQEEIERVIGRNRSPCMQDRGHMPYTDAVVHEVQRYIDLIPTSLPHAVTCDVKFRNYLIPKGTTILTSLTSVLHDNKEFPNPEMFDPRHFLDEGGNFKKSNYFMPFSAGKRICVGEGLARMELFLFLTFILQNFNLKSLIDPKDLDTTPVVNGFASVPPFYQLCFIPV
Sequence of Cytochrome P450 2C9 (P11712 whole entry): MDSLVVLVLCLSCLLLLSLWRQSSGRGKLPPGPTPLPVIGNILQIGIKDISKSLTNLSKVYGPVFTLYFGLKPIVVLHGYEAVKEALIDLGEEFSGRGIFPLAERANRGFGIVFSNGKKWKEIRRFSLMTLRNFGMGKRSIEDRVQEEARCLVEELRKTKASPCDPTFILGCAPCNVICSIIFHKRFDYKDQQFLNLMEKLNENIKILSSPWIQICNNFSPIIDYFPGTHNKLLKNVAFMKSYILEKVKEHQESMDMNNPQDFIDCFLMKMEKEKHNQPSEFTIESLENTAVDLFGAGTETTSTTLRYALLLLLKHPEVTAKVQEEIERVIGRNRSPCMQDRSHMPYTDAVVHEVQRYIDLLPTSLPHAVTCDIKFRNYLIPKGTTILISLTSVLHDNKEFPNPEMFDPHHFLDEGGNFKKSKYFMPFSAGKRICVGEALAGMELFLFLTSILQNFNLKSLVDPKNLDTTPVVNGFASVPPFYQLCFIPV
Sequence of Cytochrome P450 2C8 (P10632 whole entry): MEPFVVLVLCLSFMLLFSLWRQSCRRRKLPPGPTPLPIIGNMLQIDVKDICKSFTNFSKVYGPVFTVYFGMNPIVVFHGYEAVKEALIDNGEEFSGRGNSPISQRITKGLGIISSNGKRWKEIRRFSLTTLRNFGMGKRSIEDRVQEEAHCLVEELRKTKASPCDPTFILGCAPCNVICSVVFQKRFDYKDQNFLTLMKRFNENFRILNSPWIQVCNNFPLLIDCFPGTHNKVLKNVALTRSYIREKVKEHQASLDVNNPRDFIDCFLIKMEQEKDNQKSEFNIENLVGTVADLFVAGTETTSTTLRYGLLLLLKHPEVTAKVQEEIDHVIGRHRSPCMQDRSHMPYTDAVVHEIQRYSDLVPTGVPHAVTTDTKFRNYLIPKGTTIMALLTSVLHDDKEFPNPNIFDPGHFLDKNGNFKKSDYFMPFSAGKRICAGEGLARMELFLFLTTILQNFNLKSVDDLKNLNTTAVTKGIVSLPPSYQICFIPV
Sequence of Cytochrome P450 2B6 (P20813 whole entry): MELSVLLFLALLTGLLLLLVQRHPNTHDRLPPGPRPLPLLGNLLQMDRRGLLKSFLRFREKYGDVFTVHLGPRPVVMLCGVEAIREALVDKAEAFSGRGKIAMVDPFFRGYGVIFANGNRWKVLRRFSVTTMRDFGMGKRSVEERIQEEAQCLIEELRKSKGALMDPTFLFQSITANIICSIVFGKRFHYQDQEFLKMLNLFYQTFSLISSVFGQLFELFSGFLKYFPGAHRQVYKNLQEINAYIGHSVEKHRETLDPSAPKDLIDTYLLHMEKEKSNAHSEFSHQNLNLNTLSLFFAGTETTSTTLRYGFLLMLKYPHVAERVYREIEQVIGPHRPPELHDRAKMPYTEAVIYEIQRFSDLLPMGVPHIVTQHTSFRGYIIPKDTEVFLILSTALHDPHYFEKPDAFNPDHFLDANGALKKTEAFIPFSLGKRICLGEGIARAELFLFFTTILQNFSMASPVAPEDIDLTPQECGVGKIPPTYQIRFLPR

`COCc1nn(Cc2ccc(Cn3ccccc3=O)cc2)cc1C(=O)NCc1cccc(OC)c1F` showed a microsomal intrinsic clearance [1] of 45 µL/min, a solubility kinetic [2] of over 120 µg/mL and a solubility kinetic [3] of over 120 µg/mL. For the same molecule, the IC50 (Plasma kallikrein [4]) was 0.017 µM and the Papp [5] was 25 10^-6 cm/s.

In the case of `Nc1cccc2cc(CNC(=O)c3cnn(Cc4ccc(Cn5ccccc5=O)cc4)c3)ccc12`, the microsomal CLint ([1]; liver microsomes, read-out: CLH) is reported as 37 µL/min/mg and the Papp A→B at 1 h ([5]; Caco-2) is reported as 2 ×10⁻⁶ cm/s.

In the case of `COCc1nn(Cc2ccc(Cn3ccccc3=O)cc2)cc1C(=O)NCc1c(F)ccc(OC)c1F`, the microsomal intrinsic clearance [1] is reported as 92 µL/min, the clearance [6] is reported as 24.5 mL/min/kg and the solubility kinetic [2] is reported as over 120 µg/mL. For the same molecule, the Therm_solubility [7] was 9 µg/mL, the Vdss [8] was 0.36 L/kg and the IC50 (Cytochrome P450 2B6) was over 25 µM. For the same molecule, the clearance [9] was 23.7 mL/min/kg, the solubility kinetic [3] was over 120 µg/mL and the LBF [10] was 74%. The IC50 (Plasma kallikrein [4]) was 0.006 µM, the Therm_solubility [11] was 9 µg/mL and the Papp [5] was 18 10^-6 cm/s. The IC50 (Cytochrome P450 2D6) was over 25 µM, the IC50 [12] was over 33 µM and the LBF [13] was 30%. It also gave an IC50 (Cytochrome P450 3A4 [14]) of 11 µM, an IC50 (Plasma kallikrein [15]) of 0.5 µM and an F [16] of 64%. It also gave an IC50 (Cytochrome P450 1A2) of over 25 µM, an IC50 (Cytochrome P450 2C8) of 14 µM and an IC50 (Cytochrome P450 2C19) of over 25 µM. For the same molecule, the IC50 (Cytochrome P450 2C9) was 13 µM, the F [17] was 16% and the IC50 (Cytochrome P450 3A4 [18]) was 19 µM. The t1/2 [19] was 0.7 h.

`COCc1nn(Cc2ccc(Cn3ccccc3=O)cc2)cc1C(=O)NCc1c(C#N)ccc(OC)c1F` gave a microsomal intrinsic clearance [1] of 58 µL/min, a solubility kinetic [2] of over 120 µg/mL and a solubility thermodynamic at 4 h [20] of 21 µg/mL (≈ 40.7 µM). The clearance [9] was 27.6 mL/min/kg, the solubility kinetic [3] was over 120 µg/mL and the IC50 (Plasma kallikrein [4]) was 0.001 µM. The Papp [5] was 14 10^-6 cm/s, the solubility thermodynamic at 4 h ([21]; FaSSIF, pH 6.5, read-out: Therm_solubility) was 31 µg/mL (≈ 60.1 µM) and the LBF [13] was 35%. For the same molecule, the F [16] was 20% and the t1/2 [19] was 1.1 h.

For `COc1ccc(F)c(CNC(=O)c2cn(Cc3ccc(Cn4ccccc4=O)cc3)nc2CN(C)C)c1F`, the microsomal intrinsic clearance [1] was 280 µL/min, the IC50 (Plasma kallikrein [4]) was 0.0063 µM and the Papp [5] was 14 10^-6 cm/s.

For `COc1ccnc(CNC(=O)c2cn(Cc3ccc(Cn4ccccc4=O)cc3)nc2C(F)(F)F)c1F`, the microsomal intrinsic clearance [1] was 49 µL/min, the clearance [6] was 15.9 mL/min/kg and the Vdss [8] was 0.63 L/kg. It also gave a Therm_solubility ([20]; buffer, pH 1.6, 4 h) of 690 µg/mL, a clearance [9] of 11.1 mL/min/kg and a t1/2 [22] of 0.9 h. The LBF [10] was 48%, the Papp [5] was 17 10^-6 cm/s and the IC50 (Cytochrome P450 2D6) was over 25 µM. It also gave an IC50 [12] of over 33 µM, a Therm_solubility [21] of 20 µg/mL and an LBF [13] of 14%. The IC50 (Cytochrome P450 3A4 [14]) was over 25 µM, the IC50 (Plasma kallikrein [15]) was 0.076 µM and the F [16] was 97%. It also gave an IC50 (Cytochrome P450 1A2) of over 25 µM, an IC50 (Cytochrome P450 2C19) of over 25 µM and an IC50 (Cytochrome P450 2C9) of over 25 µM. For the same molecule, the F [17] was 32%, the IC50 (Cytochrome P450 3A4 [18]) was over 25 µM and the t1/2 [19] was 1.1 h.

`COCc1nn(Cc2ccc(Cn3ccccc3=O)cc2)cc1C(=O)NCc1nccc(OC)c1C` gave a solubility thermodynamic at 4 h [20] of 970 µg/mL (≈ 1990 µM), a clearance [9] of 35 mL/min/kg and an IC50 (Plasma kallikrein [4]) of 0.0041 µM. For the same molecule, the Therm_solubility [21] was 110 µg/mL, the LBF [13] was 44% and the F [16] was 31%. For the same molecule, the t1/2 [19] was 1 h.
